The list is not random: actives were taken first. Their share in the collection is about 3.7%.
OX1R antag-1: antagonists of human orexin 1 receptor (OX1R). actives 1.8% (n = 330,000). O43613. inhibition, % at 6.6 µM. OX1R-expressing cells, FRET antagonist read-out; in the data active = inhibition mostly above about 38%, no sharp cut-off; inactive = mostly below about 40%;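 note: 0% = agonist challenge alone and 100% = reference antagonist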
Target sequence (O43613 whole entry, looked up): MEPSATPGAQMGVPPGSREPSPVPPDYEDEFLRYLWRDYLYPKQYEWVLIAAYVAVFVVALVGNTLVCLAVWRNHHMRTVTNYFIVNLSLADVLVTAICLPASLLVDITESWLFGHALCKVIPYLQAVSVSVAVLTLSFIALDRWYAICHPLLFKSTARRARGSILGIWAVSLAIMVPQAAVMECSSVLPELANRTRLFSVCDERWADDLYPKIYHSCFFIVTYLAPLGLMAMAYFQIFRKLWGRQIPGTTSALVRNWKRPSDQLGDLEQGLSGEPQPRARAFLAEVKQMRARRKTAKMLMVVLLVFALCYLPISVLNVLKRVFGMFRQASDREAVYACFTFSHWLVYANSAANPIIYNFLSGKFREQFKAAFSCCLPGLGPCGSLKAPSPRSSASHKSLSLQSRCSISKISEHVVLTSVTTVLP
GPR7 antagonist: human neuropeptides B/W receptor 1 antagonism | P48145 | GPR7-expressing cells, fluorescence antagonist assay | inhibition, % at 4.4 µM | actives 1.1% (n = 290,000) | AID 1861; in the data active = inhibition above about 16%, passing the limit was not always enough;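 note: cells stimulated with the agonist NPW; 0% = agonist with vehicle and 100% = vehicle without agonist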
CHO parental Ca: counter-screen for OX1R antagonists: effect in parental CHO cells | parental CHO-K1, ATP-induced calcium, Fluo-8 fluorescence | inhibition, % at 5.6 µM | actives 0.63% (n = 330,000) | AID 463079;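 active = inhibition above that plate's mean sample inhibition plus 3 SD, cut at about 26% in these data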;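 note: 0% = ATP-challenged DMSO wells and 100% = DMSO wells without ATP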
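Material: Parental CHO cells | Reagent: ATP | Compound dosing: Single nominal dose of 5.6 µM per compound | Detection: Intracellular calcium via Fluo-8 no-wash fluorescent dye | Read-out: % inhibition of ATP-induced calcium mobilization | Benchmarks: Low control ATP plus DMSO, high control DMSO only | Replicates: Singlicate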
OX1R antag-2: antagonists of human orexin 1 receptor; actives 0.43% (n = 330,000); inhibition, % at 5 µM; CHO/OX1R cells, Fluo-8 calcium fluorescence, orexin A; O43613;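 active = inhibition above its plate's threshold, mean inhibition of all tested compounds on the plate plus 3 SD, cut at about 37% in these data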;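 note: 0% = orexin A challenge wells and 100% = SB-334867-A antagonist wells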
EP2 mod: modulators of human EP2 prostaglandin E2 receptor; actives 0.83% (n = 260,000); induction, % at 25 µM; EP2-expressing cells, cAMP HTRF FRET, PGE2 co-stimulation; P43116;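 active = compounds whose cAMP rise, as percent of the full-agonist control response, exceeds 60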;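 note: rat C6 glioma line stably carrying human EP2 under a CMV promoter; the protocol text gives 20 µM as final concentration; 100% = response of wells given 1 µM PGE2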
Target sequence (P43116 whole entry, looked up): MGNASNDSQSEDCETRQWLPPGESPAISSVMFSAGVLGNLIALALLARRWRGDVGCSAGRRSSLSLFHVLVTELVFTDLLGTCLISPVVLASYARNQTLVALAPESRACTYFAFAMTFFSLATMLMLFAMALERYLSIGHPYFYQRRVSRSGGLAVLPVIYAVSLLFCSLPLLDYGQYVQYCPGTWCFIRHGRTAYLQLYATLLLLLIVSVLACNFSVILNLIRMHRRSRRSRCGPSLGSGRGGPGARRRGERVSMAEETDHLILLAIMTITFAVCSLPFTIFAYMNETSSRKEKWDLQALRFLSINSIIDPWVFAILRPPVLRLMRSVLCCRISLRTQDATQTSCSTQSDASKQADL
EP2 antag: inhibitors of human EP2 prostaglandin E2 receptor; P43116; C6 glioma cells expressing human EP2, cAMP TR-FRET; cells stimulated with saturating PGE2; inhibition, % at 25 µM; actives 0.52% (n = 260,000); AID 1422;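 active = percent inhibition above 40 after rounding to a whole number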;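 note: rat C6 glioma host cells with rolipram phosphodiesterase inhibitor present; the protocol text gives 20 µM as final concentration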
Starred values were filed as active, the others as inactive; . = no result given; ! = not confirmed by another sample.

SMILES | OX1R antag-1 | GPR7 antagonist | CHO parental Ca | OX1R antag-2 | EP2 mod | EP2 antag
O=C1N=c2ccccc2=C1c1[nH]c(=S)[nH]c1O | 43.0* | -1.3 | 5.1 | -11.1 | 4.3 | 11.9
CC(C)C(OC(=O)CN1C(=O)COc2ccccc21)C(=O)NC1CCCC1 (stereo unspecified) | 12.4 | 14.7 | -5.2 | -17.9 | 22.5 | 8.2
N#Cc1c2ccc([N+](=O)[O-])cc2[n+]([O-])n1-c1ccccc1 | 44.9* | . | 8.4 | 2.1 | . | .
Cc1ccc(NC(=O)C2C(c3ccccc3)C2(Cl)Cl)c(C)c1 (stereo unspecified) | 76.8* | -15.9 | 6.9 | 9.7 | -23.3 | 10.3
CCOC(=O)c1c(C)[nH]c(C(=O)Cn2nnc(-c3ccccc3Cl)n2)c1C | 26.2 | -0.9 | 13.5 | 13.1 | 9.7 | 21.0
COc1ccccc1C1N=C(c2ccccc2C)NO1 (stereo unspecified) | 4.3 | -3.7 | -10.4 | -11.1 | . | .
Cc1ccc(C)n1-c1ccc(-c2nnc3n2CCCCC3)s1 | 17.3 | -6.6 | -9.9 | -17.5 | 27.7 | 58.6*
Cc1cccc(N2C(=O)NC(=O)/C(=C/N(C)C)C2=O)c1 | . | . | . | . | -33.6 | 6.6
O=C(CNC(=O)c1ccccc1)N/N=C/c1cccs1 | 11.8 | -6.8 | -0.5 | -10.8 | 6.9 | 0.6
CCOC(=O)c1nn(-c2ccc(OC)cc2)c(=O)c2c(N)scc12 | 28.3 | -11.1 | -9.9 | -17.9 | 5.3 | 13.2
Cc1ccc2c(CC(=O)N(C)c3c(N)n(Cc4ccccc4)c(=O)[nH]c3=O)coc2c1 | 17.9 | . | 0.3 | -28.5 | . | .
CCCCCc1cc(=O)oc2c(C(CCN(CC)CC)c3ccc(OC)cc3)c(OC)cc(OC)c12 (stereo unspecified) | 16.3 | . | -31.4 | -23.6 | -14.8 | 4.3
COc1ccc(Br)cc1/C=N/NC(=O)c1ccc2nc[nH]c2c1 | 40.6* | -6.9 | -3.8 | 2.8 | . | .
COc1ccc(/C=N/Nc2ncc(-c3ccccc3)cn2)c(OC)c1 | 22.6 | -2.9 | -11.4 | -43.8 | -7.8 | .
CCOc1cccc(C(=O)Nc2ccc(NC(=O)c3ccccc3)c(C)c2)c1 | -2.4 | -9.7 | -13.3 | -30.3 | . | .
O=C(O)c1cccc(-n2nnnc2SCc2ccccn2)c1 | 24.6 | 18.5* | -6.5 | -0.8 | 6.3 | 12.1
CCC(Oc1ccc2c(=O)c(-c3ccccc3OC)coc2c1)C(=O)OCc1ccccc1 (stereo unspecified) | 6.8 | -5.4 | 57.3* | -6.8 | 25.2 | 0.7
COc1cc2nncc(SCc3ccc(Cl)c(Cl)c3)c2cc1OC | . | . | . | . | 4.6 | 54.3*
CN1CCN(CC(=O)N2CCn3c4c(c5cc(C6CCCCC6)ccc53)CCCC42)CC1 (stereo unspecified) | -1.0 | 6.0 | 7.0 | 25.1 | -34.1 | 91.4*
CCOc1ccc(C2N(c3ccc(OC)cc3)C(=O)C3CCCN32)cc1OC (stereo unspecified) | -0.6 | 6.2 | -11.2 | -7.5 | 20.2 | 8.0
Cc1noc(C)c1CSCC(=O)OCc1nnc(-c2ccc([N+](=O)[O-])cc2)o1 | 46.8* | . | -3.9 | 0.7 | . | .
Cc1cc(C(C#N)c2cccc(Cl)c2)n2ncnc2n1 (stereo unspecified) | 76.0* | 14.4 | -6.8 | 0.0 | 30.6 | .
NC(=S)N=Nc1c(O)n(Cc2ccccc2)c2ccccc12 | 29.1 | -6.1 | -6.0 | -5.5 | 11.2 | 4.7
Cn1c(N)c(C(=O)COC(=O)Cc2ccsc2)c(=O)n(C)c1=O | -0.3 | 19.8* | -8.1 | 0.3 | -4.2 | 11.6
NS(=O)(=O)c1ccc(CCNC(=O)c2ccc3c(c2)N(Cc2ccccc2)CCS3)cc1 | 70.3* | -5.5 | -6.7 | -6.5 | . | .
SMILES | OX1R antag-1 | GPR7 antagonist | CHO parental Ca | OX1R antag-2 | EP2 mod | EP2 antag
CC1(C)Cc2nc(-c3ccccc3)nc(SCC(=O)N3CCCC3)c2CO1 | 17.8 | -17.9 | -2.7 | -30.9 | -21.7 | 3.0
N/C(=N\OC(=O)c1ccc(Cl)c(Cl)c1)c1ccccn1 | 18.1 | 9.7 | -7.6 | -26.6 | -7.0 | 8.9
Cc1ccc(S(=O)(=O)N2CCC(C(=O)Nc3nnc(-c4ccco4)s3)CC2)cc1 | 0.0 | 0.8 | -21.8 | -30.6 | -2.6 | 46.0*!
O=C(O)C1CCN(S(=O)(=O)c2cccc3nsnc23)CC1 | 33.5 | -22.1 | -7.6 | -10.0 | . | .
COc1cccc(/C=C2\SC(=S)N(CCCC(=O)N(CCO)c3ccccc3)C2=O)c1 | 18.4 | -17.2 | -24.1 | -14.9 | . | .
O=[N+]([O-])c1ccc(-c2ccc(/C=N/O)o2)cc1 | 18.6 | -1.3 | -2.5 | -14.0 | -26.0 | 7.7
N#CC(C#N)=NNc1ccc([N+](=O)[O-])cc1 | 72.0* | -11.8 | -1.2 | 2.2 | -37.5 | 8.7
CCN(CC)c1ccc2cc(-c3nnc(-c4ccncc4)o3)c(=O)oc2c1 | . | 41.0* | . | . | 10.9 | 9.2
CN(C)C(CNC(=O)c1cccc(S(=O)(=O)Nc2ccccc2Cl)c1)c1ccco1 (stereo unspecified) | 9.6 | . | -0.2 | -14.3 | . | .
O=C(Nc1ccccc1N1CCCCC1)c1ccc(OC(F)F)cc1 | 11.6 | -10.3 | -33.9 | -64.8 | . | .
Nc1sc2c(c1C(=O)c1ccc(Cl)cc1)CCC2 | . | . | . | . | 82.9* | 15.3
Cc1cc2c(C)ccc(C)c2nc1SCC(=O)c1cccs1 | 3.4 | -8.0 | 14.8 | -8.6 | 62.6* | 4.0
COc1ccc(C(=O)Nc2ccc(Cl)c(S(=O)(=O)N3CCOCC3)c2)cc1 | 23.7 | . | 15.5 | 43.0* | . | .
O=C(Nc1ccccc1C(=O)N/N=C/c1ccc(O)cc1)c1ccccc1 | 15.3 | -3.0 | -10.2 | -27.5 | -33.0 | 5.2
COc1ccc(S(=O)(=O)Oc2c(OC)cc(C(=S)N3CCOCC3)cc2OC)cc1 | 11.5 | -19.5 | -16.2 | -17.8 | . | .
Cc1ccc(S(=O)(=O)N2[C@@H](c3ccc(Cl)cc3)C(C(=O)O)=CC[C@H]2c2cccc(Cl)c2)cc1 | 9.7 | . | 8.9 | -20.9 | . | .
C[N+]1(C2CCC3CCCC2C3O)CCCC1 (stereo unspecified) | 5.2 | -4.0 | -8.9 | 2.0 | 21.0 | 4.1
CC(=O)c1ccc(N2CCN(S(=O)(=O)c3ccc4c(c3)CC(C)N4C(C)=O)CC2)cc1 (stereo unspecified) | 25.1 | 21.7 | 30.3 | 42.3* | . | .
CC(C)N(C=O)C1(C(=O)NC2CCCCC2)CCCCC1 | 15.6 | -1.8 | 0.6 | -9.4 | 10.3 | 6.4
CCN(CC(=O)Nc1c(F)cccc1F)C(=O)CN1C(=O)C2CCCCC2C1=O (stereo unspecified) | 5.2 | . | -3.5 | 5.7 | . | .
Cc1csc(NC(=O)c2cc3c(s2)-c2ccccc2OC3)n1 | 69.0* | -6.7 | 0.4 | 9.7 | -4.5 | 8.4
Cn1c(=O)c2[nH]c(CS(=O)(=O)Cc3nc4c([nH]3)c(=O)n(C)c(=O)n4C)nc2n(C)c1=O | . | . | . | . | 34.4 | 50.4*
O=S(=O)(Nc1ccccc1)c1ccc(Oc2ncc(C(F)(F)F)cc2Cl)cc1 | 46.9* | -4.1 | 73.3* | 88.2* | 57.2 | 7.1
COc1cc2sc3cc(NCCCN4CCOCC4)ccc3c(=O)c2cc1OC | 62.8* | . | -14.8 | -1.6 | . | .
O=C(NC1CCCCC1)C(c1ccc2ncccc2c1)N(Cc1cccs1)C(=O)c1cccs1 (stereo unspecified) | 26.3 | -5.4 | -1.2 | -28.2 | -45.0 | 9.9
CC(c1ccco1)N(C(=O)c1cccs1)c1ccccn1 (stereo unspecified) | 10.8 | -19.6 | -6.3 | 7.4 | 15.0 | 4.6
c1csc(-c2nc(NCCCN3CCOCC3)c3ccccc3n2)c1 | 8.6 | -4.3 | -9.1 | -24.4 | . | .
O=C(c1ccc(F)cc1)[C@H]1CCCN(C(=O)C2CC2)C1 | . | . | . | . | -21.7 | 4.0
O=Cc1cc(-c2ccccc2)[nH]c1-c1ccccc1 | 6.1 | 6.9 | 74.2* | 21.4 | . | .

Screening data deposited in PubChem by several laboratories.
